Series [1] addresses T1, ATP-dependent translocase ABCB1 (Homo sapiens, UniProt P08183). In words: Inhibition of ABCB1 in human KBV1 cells assessed as reduction in Calcein-AM dye efflux 1 uM by FACS analysis. The note with it: kbv1, 1 µM. It is filed as cell-based. The gist of the method:
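Trypsinized cells were resuspended in IMDM with 5% FCS. Calcein-AM was added to 3 × 10^5 cells in 4 mL IMDM, with or without 1 μM test compound or 3 μM tariquidar. Intracellular calcein fluorescence was read immediately by flow cytometry, with the drug-sensitive parental line run in parallel.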

Series [2] addresses T1, ATP-dependent translocase ABCB1. In words: Inhibition of human ABCB1 transfected in HEK293 cells assessed as potentiation of doxorubicin-induced cytotoxicity by measuring doxorubicin resistance ratio at 50 nM after 72 hrs by CCK8 assay relative to parental HEK293 cells (reference value: 96). Format: cell-based. The note with it: hek293, 72 h, 0.05 µM.
The target is the same in series [3]. In words: Inhibition of human ABCB1 transfected in HEK293 cells assessed as potentiation of doxorubicin-induced cytotoxicity by measuring doxorubicin resistance ratio at 200 nM after 72 hrs by CCK8 assay relative to parental HEK293 cells (reference value: 96). Format: cell-based. The note with it: hek293, 72 h, 0.2 µM.
Series [4] shares this target. In words: Inhibition of ABCB1 in human KBV1 cells assessed as potentiation of doxorubicin-induced cytotoxicity at 1 uM after 72 hrs by MTT assay. It is filed as cell-based. To be noted: kbv1, 72 h. A digest of the protocol: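 The cells were kept in drug-free medium for 7 days. They were seeded at 5000 cells/well, allowed to attach for 24 h at 37 °C, then exposed to graded doxorubicin with or without 50–500 nM test compound or 1 μM tariquidar for a further 72 h. Viability was read by MTT. Results are means of at least three independent experiments.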

Series [5] has the same target. As to the kind of experiment: Inhibition of ABCB1 in human KBV1 cells assessed as potentiation of doxorubicin-induced cytotoxicity by measuring doxorubicin resistance ratio at 500 nM after 72 hrs by MTT assay relative to parental KB-3-1 cells (reference value: 34). To be noted: kbv1, 72 h, 0.5 µM. Format: cell-based. The gist of the method:
(§1)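 Cells were kept in drug-free DMEM with 10% FCS for 7 days before assay, then plated at 5000 cells/well for 24 h. Drug at various concentrations was added with a nontoxic fixed level of modulator for 72 h, and the read-out was MTT. IC50 came from fitted curves (≥3 experiments). RR = IC50 of the resistant line / IC50 of the parental line.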

For series [6] the target is unchanged. In words: Inhibition of ABCB1 in human KBV1 cells assessed as potentiation of colchicine-induced cytotoxicity by measuring colchicine resistance ratio at 500 nM after 72 hrs by MTT assay relative to parental KB-3-1 cells (reference value: 55). It is filed as cell-based. The note with it: kbv1, 72 h, 0.5 µM. The gist of the method: as §1
Series [7] shares this target. As to the kind of experiment: Inhibition of ABCB1 in human KBV1 cells assessed as potentiation of colchicine-induced cytotoxicity by measuring colchicine resistance ratio at 200 nM after 72 hrs by MTT assay relative to parental KB-3-1 cells (reference value: 55). It is filed as cell-based. The note with it: kbv1, 72 h, 0.2 µM. A digest of the protocol: as §1
The target is the same in series [8]. In words: Inhibition of ABCB1 in human KBV1 cells assessed as potentiation of vincristine-induced cytotoxicity by measuring vincristine resistance ratio at 500 nM after 72 hrs by MTT assay relative to parental KB-3-1 cells (reference value: 356). Format: cell-based. The note with it: kbv1, 72 h, 0.5 µM. A digest of the protocol: as §1
Series [9] shares this target. As to the kind of experiment: Inhibition of ABCB1 in human KBV1 cells assessed as potentiation of vincristine-induced cytotoxicity by measuring vincristine resistance ratio at 50 nM after 72 hrs by MTT assay relative to parental KB-3-1 cells (reference value: 356). The note with it: kbv1, 72 h, 0.05 µM. It is filed as cell-based. The gist of the method: as §1
The target is the same in series [10]. As to the kind of experiment: Inhibition of ABCB1 in human NCI-ADR-RES cells assessed as potentiation of doxorubicin-induced cytotoxicity by measuring doxorubicin resistance ratio at 500 nM after 72 hrs by MTT assay relative to parental OVCAR8 cells (reference value: 46). Format: cell-based. The note with it: ovcar-8, 72 h, 0.5 µM. The gist of the method:
as §1

Series [11] has the same target. As to the kind of experiment: Inhibition of ABCB1 in human NCI-ADR-RES cells assessed as potentiation of doxorubicin-induced cytotoxicity by measuring doxorubicin resistance ratio at 100 nM after 72 hrs by MTT assay relative to parental OVCAR8 cells (reference value: 46). It is filed as cell-based. To be noted: ovcar-8, 72 h, 0.1 µM. A digest of the protocol: as §1

For series [12] the target is unchanged. In words: Inhibition of ABCB1 in human NCI-ADR-RES cells assessed as potentiation of colchicine-induced cytotoxicity by measuring colchicine resistance ratio at 500 nM after 72 hrs by MTT assay relative to parental OVCAR8 cells (reference value: 59). The note with it: ovcar-8, 72 h, 0.5 µM. Format: cell-based. The gist of the method: as §1
Series [13] has the same target. In words: Inhibition of ABCB1 in human NCI-ADR-RES cells assessed as potentiation of colchicine-induced cytotoxicity by measuring colchicine resistance ratio at 50 nM after 72 hrs by MTT assay relative to parental OVCAR8 cells (reference value: 59). It is filed as cell-based. The note with it: ovcar-8, 72 h, 0.05 µM. A digest of the protocol: as §1
Series [14] has the same target. In words: Inhibition of ABCB1 in human NCI-ADR-RES cells assessed as potentiation of vincristine-induced cytotoxicity by measuring vincristine resistance ratio at 100 nM after 72 hrs by MTT assay relative to parental OVCAR8 cells (reference value: 435). Format: cell-based. To be noted: ovcar-8, 72 h, 0.1 µM. The gist of the method:
as §1

The target is the same in series [15]. In words: Inhibition of ABCB1 in human NCI-ADR-RES cells assessed as potentiation of vincristine-induced cytotoxicity by measuring vincristine resistance ratio at 50 nM after 72 hrs by MTT assay relative to parental OVCAR8 cells (reference value: 435). It is filed as cell-based. To be noted: ovcar-8, 72 h, 0.05 µM. A digest of the protocol: as §1
Series [16] concerns KB 3-1. In words: Induction of apoptosis in human KB-3-1 cells assessed as viable cells at 1 uM after 48 hrs by Annexin V-FITC/propidium iodide staining based FACS analysis (reference value: 88.4%). Format: functional. To be noted: KB 3-1, 48 h, read-out: Activity.
Series [17] has as its system KB 3-1. In words: Induction of apoptosis in human KB-3-1 cells assessed as necrotic cells at 1 uM after 48 hrs by Annexin V-FITC/propidium iodide staining based FACS analysis (reference value: 0.7%). Format: functional.
Series [18] relates to KB-V1. In words: Induction of apoptosis in human KBV1 cells assessed as viable cells at 1 uM after 48 hrs by Annexin V-FITC/propidium iodide staining based FACS analysis (reference value: 86.1%). Format: functional. The note with it: KB-V1, 48 h, read-out: Activity.
Series [19] relates to KB-V1. In words: Induction of apoptosis in human KBV1 cells assessed as late apoptotic cells at 1 uM after 48 hrs by Annexin V-FITC/propidium iodide staining based FACS analysis (reference value: 7.6%). Format: functional.
Series [20] relates to KB 3-1. As to the kind of experiment: Potentiation of colchicine-induced apoptosis in human KB-3-1 cells assessed as viable cells at 1 uM after 48 hrs by Annexin V-FITC/propidium iodide staining based FACS analysis (reference value: 38.9%). Format: functional. The note with it: KB 3-1, 48 h, read-out: Activity.
In series [21] the test system is KB 3-1. As to the kind of experiment: Potentiation of colchicine-induced apoptosis in human KB-3-1 cells assessed as necrotic cells at 1 uM after 48 hrs by Annexin V-FITC/propidium iodide staining based FACS analysis (reference value: 4.9%). Format: functional.
The target in series [22] is ABCB1 (P-glycoprotein) (Homo sapiens, UniProt P08183). As to the kind of experiment: Induction of Vanadate-sensitive ABCB1 (unknown origin) assessed as increase in ATPase activity up to 1 uM by Pgp-glo assay relative to control. The note with it: read-out: FC. The gist of the method: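 Vanadate-sensitive ABCB1 ATPase activity measured with the Pgp-Glo system as […], across 0–1 μM test compound. Points are means of at least three independent experiments.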
ABCB1 (P-glycoprotein), sequence (P08183 whole entry): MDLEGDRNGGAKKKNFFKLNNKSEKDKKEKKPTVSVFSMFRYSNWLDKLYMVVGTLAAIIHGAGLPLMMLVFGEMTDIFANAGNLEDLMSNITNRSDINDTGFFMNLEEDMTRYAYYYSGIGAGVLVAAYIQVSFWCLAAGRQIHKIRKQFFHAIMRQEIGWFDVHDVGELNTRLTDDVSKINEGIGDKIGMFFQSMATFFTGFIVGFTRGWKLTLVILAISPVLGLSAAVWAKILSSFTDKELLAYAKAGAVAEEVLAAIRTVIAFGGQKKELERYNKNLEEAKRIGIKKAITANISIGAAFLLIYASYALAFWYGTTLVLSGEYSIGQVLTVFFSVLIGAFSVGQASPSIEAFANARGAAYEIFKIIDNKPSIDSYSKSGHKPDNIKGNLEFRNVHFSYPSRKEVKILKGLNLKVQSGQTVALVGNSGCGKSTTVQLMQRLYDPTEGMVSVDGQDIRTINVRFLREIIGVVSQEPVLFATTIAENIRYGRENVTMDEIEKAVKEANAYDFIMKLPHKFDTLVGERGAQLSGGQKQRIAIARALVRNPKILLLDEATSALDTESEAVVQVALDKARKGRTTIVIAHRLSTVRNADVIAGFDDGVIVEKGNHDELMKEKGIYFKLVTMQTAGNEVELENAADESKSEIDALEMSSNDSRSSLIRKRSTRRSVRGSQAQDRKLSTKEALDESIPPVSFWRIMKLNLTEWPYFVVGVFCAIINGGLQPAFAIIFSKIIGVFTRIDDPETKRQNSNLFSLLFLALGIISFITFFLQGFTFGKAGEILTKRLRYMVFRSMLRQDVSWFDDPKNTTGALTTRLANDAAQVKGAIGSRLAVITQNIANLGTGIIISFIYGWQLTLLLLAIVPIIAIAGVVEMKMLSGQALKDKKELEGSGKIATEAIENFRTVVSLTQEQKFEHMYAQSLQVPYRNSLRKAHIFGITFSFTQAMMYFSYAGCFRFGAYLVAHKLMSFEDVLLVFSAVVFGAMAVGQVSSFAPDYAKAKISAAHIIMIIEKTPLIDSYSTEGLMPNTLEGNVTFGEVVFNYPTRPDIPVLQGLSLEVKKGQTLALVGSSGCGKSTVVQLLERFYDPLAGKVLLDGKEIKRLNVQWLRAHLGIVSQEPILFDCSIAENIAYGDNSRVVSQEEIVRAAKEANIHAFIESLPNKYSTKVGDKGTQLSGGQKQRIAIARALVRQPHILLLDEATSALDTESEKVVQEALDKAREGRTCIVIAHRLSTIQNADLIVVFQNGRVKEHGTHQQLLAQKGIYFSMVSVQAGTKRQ

The values below come from ChEMBL document CHEMBL3867440, “Hernandezine, a Bisbenzylisoquinoline Alkaloid with Selective Inhibitory Activity against Multidrug-Resistance-Linked ATP-Binding Cassette Drug Transporter ABCB1” (J Nat Prod, 2016).

SMILES strings stand for the structures.

T1 sequence (P08183 whole entry): as above

For `COc1ccc2cc1Oc1ccc(cc1)C[C@H]1c3cc(c(OC)cc3CCN1C)Oc1c(OC)c(OC)c(OC)c3c1[C@H](C2)N(C)CC3` [HERNANDEZINE], the “inhibition (INH)” value in [1] and in [4] was “Active” each time. Moreover, the Ratio came to 16 in [2]; 8 in [3]; 1 in series [5]; 3 in series [6]; 13 in [7]; 3 in series [8]. The Ratio in [9] was determined as 325; in series [10], 2; in [11] it was 11; in series [12] it was 4; in series [13] it was 46; in series [14] it was 433. Also, the Ratio in series [15] came to 505. The viability at 1 µM came out at 88.8% in series [16], 87.6% in series [18] and 37.4% in series [20]. Further, the values for the Activity in [17], in series [19] and in series [21] were 0.2%, 6.7% and 5.1%, respectively. In addition, the fold induction in series [22] was found to be 7.
